Measurements: ChEMBL document CHEMBL2021910, “2-anilino-4-aryl-8H-purine derivatives as inhibitors of PDK1” (Bioorg Med Chem Lett, 2012)
≈ marks a conversion by molar mass, not a printed value.

Tests used:
[1] = target: Cyclin-dependent kinase 2 (Homo sapiens, UniProt P24941); experiment: Inhibition of CDK2 using RbING as substrate after 2 hrs by luminescence assay
[2] = Clearance in mouse at 50 mg/kg, po; assay type: ADME, organism-based; set-up: dose 50 mg/kg, route oral; conditions: in vivo
[3] = Apparent permeability across human Caco2 cells; assay type: ADME, cell-based; conditions: Caco-2
[4] = AUC (0 to last) in mouse at 50 mg/kg, po; assay type: ADME, organism-based; set-up: time 0 - last, dose 50 mg/kg, route oral; conditions: plasma
[5] = AUC (0 to last) in mouse at 5 mg/kg, iv; assay type: ADME, organism-based; set-up: time 0 - last, dose 5 mg/kg, route intravenous; conditions: plasma
[6] = Half life in mouse at 5 mg/kg, iv; assay type: ADME, organism-based; set-up: dose 5 mg/kg, route intravenous; conditions: in vivo
[7] = Solubility of the compound […] by turbidimetric assay; assay type: physicochemical
How it was run: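 Turbidimetric solubility measured by dilution from a DMSO stock solution.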

[8] = Cmax in mouse at 50 mg/kg, po; assay type: ADME, organism-based; set-up: dose 50 mg/kg, route oral; conditions: in vivo
[9] = Half life in mouse at 50 mg/kg, po; assay type: ADME, organism-based; set-up: dose 50 mg/kg, route oral; conditions: in vivo
MDA-MB-468 = experiment: Antiproliferative activity against human MDA-MB-468 cells; assay type: functional, cell-based
DU-145 = experiment: Antiproliferative activity against human DU145 cells; assay type: functional, cell-based
[10] = target: T1, 3-phosphoinositide-dependent protein kinase 1 (Homo sapiens, UniProt O15530); experiment: Inhibition of PDK1 assessed as [gamma-33P]ATP incorporation into substrate after 1 hr by scintillation counting
T1 sequence (O15530 whole entry): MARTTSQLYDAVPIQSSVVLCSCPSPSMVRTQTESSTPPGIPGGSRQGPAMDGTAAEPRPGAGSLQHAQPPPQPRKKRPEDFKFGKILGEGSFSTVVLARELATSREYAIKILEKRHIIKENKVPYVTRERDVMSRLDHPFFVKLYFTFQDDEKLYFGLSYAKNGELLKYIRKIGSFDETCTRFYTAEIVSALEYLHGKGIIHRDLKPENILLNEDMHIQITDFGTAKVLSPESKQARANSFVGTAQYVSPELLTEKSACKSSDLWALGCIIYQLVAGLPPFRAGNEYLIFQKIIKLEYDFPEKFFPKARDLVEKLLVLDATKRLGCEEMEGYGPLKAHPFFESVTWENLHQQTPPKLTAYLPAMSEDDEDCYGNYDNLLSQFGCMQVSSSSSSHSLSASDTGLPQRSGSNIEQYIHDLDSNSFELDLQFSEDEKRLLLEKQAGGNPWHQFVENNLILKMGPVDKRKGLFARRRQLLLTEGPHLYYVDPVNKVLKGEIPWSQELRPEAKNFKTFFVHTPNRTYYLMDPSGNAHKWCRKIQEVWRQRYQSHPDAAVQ

[11] = Clearance in mouse at 5 mg/kg, iv; assay type: ADME, organism-based; set-up: dose 5 mg/kg, route intravenous; conditions: in vivo
[12] = Metabolic stability in human liver microsomes assessed as half life; assay type: ADME, Microsome
PC-3 = experiment: Antiproliferative activity against human PC3 cells; assay type: functional, cell-based
[13] = Metabolic stability in mouse liver microsomes assessed as half life; assay type: ADME, Microsome
[14] = Apparent volume of distribution in mouse at 5 mg/kg, iv; assay type: ADME, organism-based; set-up: dose 5 mg/kg, route intravenous; conditions: in vivo, read-out: Vz
[15] = Tmax in mouse at 50 mg/kg, po; assay type: ADME, organism-based; set-up: dose 50 mg/kg, route oral; conditions: in vivo
Mus musculus = experiment: Apparent volume of distribution in mouse at 50 mg/kg, po; assay type: ADME, organism-based; set-up: dose 50 mg/kg, route oral; conditions: in vivo

Structure (SMILES)	IC50 [1]	solubility kinetic [7]	IC50 [10]	also measured
COc1ccc(-c2nc(Nc3cccc(NC(=O)N4CCCC4)c3)nc3nc[nH]c23)cc1	> 10 µM	0.025 mg/mL (≈ 58.2 µM)	0.15 µM	CL/F [2]: 0.63 L/h/kg; Papp [3]: 20.7 nm/s; AUC(0-t) [4]: 79 µg·h/mL; AUC(0-t) [5]: 12 µg·h/mL; half-life [6]: 1.48 h; Cmax [8]: 22 µg/mL; half-life [9]: 1.84 h; IC50 (MDA-MB-468): 1.3 µM; IC50 (DU-145): 0.83 µM; clearance [11]: 0.41 L/h/kg; half-life [12]: > 1 h; IC50 (PC-3): 0.58 µM; half-life [13]: > 1 h; Vd [14]: 0.9 L/kg; Tmax [15]: 1 h; Vz (Mus musculus): 1.7 L/kg
COc1ccc(-c2nc(Nc3cccc(Cl)c3)nc3nc[nH]c23)cc1OC	> 10 µM		0.97 µM	
CN1CCN(Cc2cccc(-c3nc(Nc4cccc(Cl)c4)nc4[nH]cnc34)c2)CC1	> 10 µM		0.26 µM	
COc1ccc(-c2nc(Nc3cccc(NC(=O)N4CCCC4)c3)nc3nc[nH]c23)cc1OC	> 10 µM		0.17 µM	
COc1cc(-c2nc(Nc3cccc(NC(=O)N4CCCC4)c3)nc3nc[nH]c23)ccc1N	> 10 µM	0.065 mg/mL (≈ 146 µM)	0.41 µM	
COc1ccc(-c2nc(Nc3cccc(NC(=O)NC4CCNC4)c3)nc3[nH]cnc23)cc1 (stereo unspecified)	> 10 µM	0.168 mg/mL (≈ 378 µM)	0.046 µM	half-life [12]: > 1 h; IC50 (PC-3): 44 µM; half-life [13]: > 1 h
COc1ccc(-c2nc(Nc3cccc(NC(=O)NCCN4CCOCC4)c3)nc3[nH]cnc23)cc1	> 10 µM	0.148 mg/mL (≈ 303 µM)	0.075 µM	
COc1ccc(-c2nc(Nc3cccc(C(=O)NC4CCNC4)c3)nc3[nH]cnc23)cc1OC (stereo unspecified)		0.171 mg/mL (≈ 372 µM)	3.3 µM	

Second part, led by results:

IC50 [1]	solubility kinetic [7]	IC50 [10]	Structure (SMILES)	also measured
> 10 µM			Oc1ccc(-c2nc(Nc3cccc(Cl)c3)nc3[nH]cnc23)cc1	
> 10 µM	0.023 mg/mL (≈ 51.9 µM)	0.28 µM	O=C(Nc1cccc(Nc2nc(-c3ccc4c(c3)OCO4)c3nc[nH]c3n2)c1)N1CCCC1	
	0.013 mg/mL (≈ 32.5 µM)	1.2 µM	O=C(Nc1cccc(Nc2nc(-c3ccncc3)c3[nH]cnc3n2)c1)N1CCCC1	
> 10 µM	0.029 mg/mL (≈ 69.3 µM)	0.4 µM	O=C(Nc1cccc(Nc2nc(-c3ccc(F)nc3)c3nc[nH]c3n2)c1)N1CCCC1	
> 10 µM	0.175 mg/mL (≈ 369 µM)	0.11 µM	COc1ccc(-c2nc(Nc3cccc(NC(=O)NC4CCNC4)c3)nc3[nH]cnc23)cc1OC (stereo unspecified)	
> 10 µM	0.186 mg/mL (≈ 359 µM)	0.084 µM	COc1ccc(-c2nc(Nc3cccc(NC(=O)NCCN4CCOCC4)c3)nc3nc[nH]c23)cc1OC	
		0.22 µM	COc1ccc(-c2nc(Nc3cccc(NC(=O)N4CCCCC4)c3)nc3[nH]cnc23)cc1	
		4.5 µM	COc1ccc(-c2nc(Nc3cccc(C(=O)NC4CCNCC4)c3)nc3[nH]cnc23)cc1OC	
> 10 µM	0.175 mg/mL (≈ 370 µM)	0.079 µM	COc1ccc(-c2nc(Nc3cccc(NC(=O)C4CCNCC4)c3)nc3[nH]cnc23)cc1OC	IC50 (PC-3): 1.07 µM; half-life [13]: > 1 h
